Measurements published in ChEMBL document CHEMBL1137079, “Synthesis and structure-activity relationships of 3-aminobenzophenones as antimitotic agents” (J Med Chem, 2004).

Tests used:
KB [1] = assay: In vitro cytotoxic activity against human KB cell line of epidermoid carcinoma; type: functional, cell-based
Method in brief: (§1)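 Cells kept in RPMI-1640 with 5% fetal bovine serum; log-phase cells seeded at 5000 cells/mL/well, exposed to various drug concentrations for 72 h. Growth read by methylene blue dye assay; IC50 (50% growth inhibition versus control) derived graphically. Mean and SD of at least three independent experiments.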

TSGH = assay: In vitro cytotoxic activity against human TSGH cell line of stomach carcinoma; type: functional, cell-based; method in brief: as §1
KB [2] = assay: In vitro cytotoxic activity against human KB-VIN10 cell line overexpressing P-gp 170/MDR; type: functional, cell-based
Method in brief: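 Vincristine-selected P-gp170/MDR-overexpressing KB line, maintained with 10 nM vincristine, then grown drug-free for 3 days before use. Log-phase cells seeded at 5000 cells/mL/well, exposed 72 h to various drug concentrations; methylene blue dye readout, IC50 (50% growth inhibition versus control) taken graphically. Mean and SD, at least three independent experiments.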

Tubulin = Tubulin (Bos taurus, UniProt Q6B856+Q862L2+Q862F3); assay: Inhibitory concentration required against MAP-rich tubulin polymerization; type: functional
HT-29 = assay: In vitro cytotoxic activity against human HT-29 cell line of colorectal carcinoma; type: functional, cell-based; method in brief: as §1
[3] = biological target: Tubulin alpha chain (Sus scrofa) (UniProt P02550); assay: Ability to inhibit 3[H]Colchicine binding to colchicine-binding domain of tubulin; effective inhibition
[4] = biological target: Tubulin alpha chain (Sus scrofa) (UniProt P02550); assay: Ability to inhibit 3[H]Colchicine binding to colchicine-binding domain of tubulin; Weak inhibition
[5] = biological target: Tubulin alpha chain (Sus scrofa) (UniProt P02550); assay: Ability to inhibit 3[H]Colchicine binding to colchicine-binding domain of tubulin; Strong inhibition

Sequence of Tubulin alpha chain (Sus scrofa) (P02550 whole entry, looked up, the tested form may be a part): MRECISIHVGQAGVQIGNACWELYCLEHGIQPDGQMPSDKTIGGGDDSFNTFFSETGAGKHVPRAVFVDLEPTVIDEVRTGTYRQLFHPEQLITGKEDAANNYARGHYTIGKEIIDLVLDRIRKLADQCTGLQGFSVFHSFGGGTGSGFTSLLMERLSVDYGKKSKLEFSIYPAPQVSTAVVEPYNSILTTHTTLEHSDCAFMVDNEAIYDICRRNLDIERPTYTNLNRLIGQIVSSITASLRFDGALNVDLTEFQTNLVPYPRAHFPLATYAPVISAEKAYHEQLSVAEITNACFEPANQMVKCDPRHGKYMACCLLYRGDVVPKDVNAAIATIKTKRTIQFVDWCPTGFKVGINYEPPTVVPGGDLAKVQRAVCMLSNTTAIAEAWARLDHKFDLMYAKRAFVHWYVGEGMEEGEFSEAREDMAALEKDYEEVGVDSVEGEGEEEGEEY

SMILES	IC50 (Tubulin) [nM]	inhibition [3]	inhibition [4]	inhibition [5]	IC50 (KB [1]) [nM]	IC50 (TSGH) [nM]	IC50 (KB [2]) [nM]	IC50 (HT-29) [nM]
CCOc1ccc(C(=O)c2cc(OC)c(OC)c(OC)c2)cc1N	700	–	–	–	59	42	40	45
COc1cc(C(=O)c2ccc(OC(C)C)c(N)c2)cc(OC)c1OC	6400	–	–	–	900	900	800	1300
COc1ccc(Cc2cc(OC)c(OC)c(OC)c2)cc1N	> 50000	–	–	–	> 10000	> 10000	> 10000	> 10000
COc1ccc(C(=O)c2cc(OC)c(OC)c(OC)c2)cc1O [PHENSTATIN]	400	–	–	–	30	170	30	560
COc1cc(N)cc(C(=O)c2cc(OC)c(OC)c(OC)c2)c1	2600	–	–	–	590	157	307	163
COc1ccc(C(=O)c2cc(OC)c(OC)c(OC)c2)cc1N	300	–	–	Strong inhibition	32	33	31	33
COc1ccc(/C=C\c2cc(OC)c(OC)c(OC)c2)cc1N	–	–	–	–	8.2	7.7	7.5	7.9
CCCOc1ccc(C(=O)c2cc(OC)c(OC)c(OC)c2)cc1N	42000	–	–	–	3800	4800	8600	9000
COc1ccc(C(=O)c2cc(OC)c(OC)c(OC)c2)c(N)c1	400	–	–	Strong inhibition	32	26	24	42
COc1ccc(/C=C\c2cc(OC)c(OC)c(OC)c2)cc1O [COMBRETASTATIN A4]	–	–	–	–	2.1	45	2.4	260

Further lines, with some results ahead:

IC50 (Tubulin) [nM]	inhibition [3]	inhibition [4]	inhibition [5]	SMILES	IC50 (KB [1]) [nM]	IC50 (TSGH) [nM]	IC50 (KB [2]) [nM]	IC50 (HT-29) [nM]
17000	–	–	–	COc1cc(C(=O)c2cc(N)cc(Cl)c2)cc(OC)c1OC	1400	1500	2900	1900
600	effective inhibition	–	–	COc1cc(C(=O)c2cc(N)ccc2Cl)cc(OC)c1OC	180	157	125	163
2900	–	Weak inhibition	–	COc1ccc(N)cc1C(=O)c1cc(OC)c(OC)c(OC)c1	306	497	324	400
11000	–	–	–	COc1cc(C(=O)c2ccc(Cl)c(N)c2)cc(OC)c1OC	800	4000	3800	4000
100	–	–	–	COc1cc(C(=O)c2cc(Cl)ccc2N)cc(OC)c1OC	195	185	162	218
1000	–	–	–	COc1ccc(N)c(C(=O)c2cc(OC)c(OC)c(OC)c2)c1	127	100	352	148
2700	–	–	–	COc1cc(C(=O)c2ccc(Cl)cc2N)cc(OC)c1OC	710	800	800	1000
